B1: Osa-1-4 twister ribozyme (parent)
chain: CCGCCUAACACUGCCAAUGCCGGUCCCAAGCCCGGAUAAAAGUGGAGGGGGCGG

Variants of: B1
Experiment: self-cleavage, relative activity (ratio to wild type); higher = more cleavage; co-transcriptional
Method in brief: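 Relative activity is the fraction cleaved divided by that of the wild-type ribozyme. The library came from a DNA template for a 54-nucleotide Oryza sativa twister ribozyme, doped at the 48 positions downstream of the cleavage site with 97 % wild-type base and 1 % of each other base. After 2 h of in vitro transcription at 37 °C with co-transcriptional self-cleavage, the RNA was reverse-transcribed with a template-switching oligonucleotide, amplified by PCR and deep-sequenced, and reads with or without upstream sequence gave the cleavage status.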

Variant | self-cleavage
A29G G35U | 0.16
A29G G35C | 0.05
A29G G35A | 0.24
A29G C20U | 0.28
A29G C20G | 0.04
A29G C20A | 0.33
A28U G47A | 0.09
A28U G47C | 0.06
A28U G47U | 0.1
A29C U37C | 0.04
A29C U37A | 0.04
A29C U37G | 0.06
A28U G30A | 0.04
A28U G30U | 0.04
A28U G30C | 0.05
A29C C15A | 0.02
A29C C15U | 0.03
A29C C15G | 0.04
A29G A36C | 0.07
A29G A36G | 0.47
A29G A36U | 0.32
A29C G54A | 0.03
A29C G54U | 0.08
A29C G54C | 0.04

Variant | self-cleavage
A28U G50A | 0.42
A28U G50C | 0.81
A28U G50U | 0.95
A29C C27A | 0.04
A29C C27U | 0.02
A29C C27G | 0.02
A28U G19A | 0.24
A28U G19U | 0.13
A28U G19C | 0.07
A29G G45C | 0.03
A29G G45A | 0.05
A29G G45U | 0.04
A29G U12G | 0.04
A29G U12A | 0.1
A29G U12C | 0.08
A29C A38U | 0.03
A29C A38G | 0.04
A29C A38C | 0.04
A29C U18C | 0.04
A29C U18G | 0.06
A29C U18A | 0.04
A29G A41C | 0.21
A29G A41U | 0.46
A29G A41G | 0.12

Variant | self-cleavage
A29C A40U | 0.04
A29C A40C | 0.02
A29C A40G | 0.02
A29C C33G | 0.01
A29C C33A | 0.04
A29C C33U | 0.03
A29C G47U | 0.03
A29C G47A | 0.02
A29C G47C | 0.02
A29G G23U | 0.05
A29G G23C | 0.04
A29G G23A | 0.07
A29C G23A | 0.05
A29C G23C | 0.02
A29C G23U | 0.02
A29G G30C | 0.03
A29G G30U | 0.04
A29G G30A | 0.05
A29G G22U | 0.06
A29G G22A | 0.11
A29G G22C | 0.12
A28U G48A | 0.06
A28U G48C | 0.06
A28U G48U | 0.06

Variant | self-cleavage
A29G U24A | 0.07
A29G U24C | 0.08
A29G C11G | 0.07
A29G C11A | 0.08
A29G C11U | 0.11
A29G G19U | 0.07
A29G G19C | 0.06
A29G G19A | 0.08
A29C G45U | 0.01
A29C G45A | 0.02
A29C G45C | 0.01
A29C G34C | 0.03
A29C G34A | 0.04
A29C G34U | 0.03
A29G C21U | 0.17
A29G C21G | 0.07
A29G C21A | 0.1
A29G G48C | 0.04
A29G G48A | 0.04
A29G G48U | 0.03
A29C C11G | 0.02
A29C C11A | 0.04
A29C C11U | 0.04
A29C C20G | 0.02

Variant | self-cleavage
A29C C20A | 0.03
A29C C20U | 0.08
A28U G42A | 0.16
A28U G42U | 0.06
A28U G42C | 0.09
A29G U18G | 0.34
A29G U18A | 0.23
A29G U18C | 0.23
A29C C21U | 0.06
A29C C21G | 0.02
A29C C21A | 0.04
A29G A46G | 0.04
A29G A46C | 0.03
A29G A46U | 0.04
A28U U18C | 0.73
A28U U18A | 0.91
A28U U18G | 0.91
A29G A8C | 0.04
A29G A8U | 0.07
A29G A8G | 0.11
A28U U12G | 0.11
A28U U12A | 0.38
A28U U12C | 0.13
A28U U24G | 0.02

Variant | self-cleavage
A28U U24C | 0.09
A28U U24A | 0.08
A29G G47A | 0.05
A29G G47U | 0.03
A29G G47C | 0.03
A29G G44C | 0.16
A29G G44U | 0.08
A29G G44A | 0.07
A29G G42U | 0.04
A29G G42A | 0.06
A29G G42C | 0.06
A28U G53A | 0.42
A28U G53C | 0.08
A28U G53U | 0.15
A29C G44C | 0.05
A29C G44U | 0.05
A29C G44A | 0.04
A28U G54A | 0.66
A28U G54C | 0.71
A28U G54U | 0.72
A28U G22U | 0.2
A28U G22C | 0.06
A28U G22A | 0.34
A29G C25A | 0.04

Variant | self-cleavage
A29G C25U | 0.08
A29G C25G | 0.04
A29G A39U | 0.11
A29G A39C | 0.06
A29G A39G | 0.09
A28U C33G | 0.05
A28U C33U | 0.49
A28U C33A | 0.08
A29C A8U | 0.02
A29C A8G | 0.03
A29C A8C | 0.04
A29C C26G | 0.02
A29C C26A | 0.02
A29C C26U | 0.03
A29C G42C | 0.02
A29C G42A | 0.03
A29C G42U | 0.01
A29C C31A | 0.02
A29C C31U | 0.02
A29C C31G | 0.02
A28U C32G | 0.1
A28U C32A | 0.07
A28U C32U | 0.1

— the RNAGym collection of RNA variant scans (doi:10.1002/anie.201605470)
